Data on one compound can be found in paper PMC9214341 (Acta Pharmaceutica Sinica. B, 2021).

Assay [1] concerns tumor infiltrating immune cells. Put plainly: Flow cytometry analysis of tumor-infiltrating immune cells. It is filed as in vivo, BALB/c mice. As to conditions: CT26 tumor-bearing mice, 16 mg/kg daily, 5 days. The method in brief: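 Tumor-bearing mice (n = 5) got vehicle or test compound. Tumors were cut up and digested in RPMI 1640 with 0.1% type IV collagenase and 0.01% DNase I at 37 °C for 45 min, passed through a 70 μm strainer, and red cells lysed. Cells were Fc-blocked on ice for 15 min and surface-stained on ice for 30 min. MDSCs were scored as a proportion of CD45⁺ cells (mean ± SEM).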

In another assay the test system is CT26 cells. Put plainly: SRB cell proliferation assay, CT26. It is filed as cell-based, murine. As to conditions: gradient concentrations, 72 h.
For a further assay, the system named is MC38 cells. Put plainly: SRB cell proliferation assay, MC38. It is filed as cell-based, murine. As to conditions: gradient concentrations, 72 h.

In the case of `O=C(/C=C/c1cccnc1)NCCCCC1CCN(C(=O)c2ccccc2)CC1` [FK866], in assay [1], the “infiltrating MDSCs in CT26 tumors” value is on record as “did not affect”. The cell growth sensitivity result with CT26 cells and in the assay with MC38 cells was “did not show the apparent growth dependency” in each case.
